We go through 1 compound from ChEMBL document CHEMBL4308843, “Identification of ABX-1431, a Selective Inhibitor of Monoacylglycerol Lipase and Clinical Candidate for Treatment of Neurological Disorders” (J Med Chem, 2018).

For orientation: Tmax means the time at which the peak concentration occurs. In general, bioavailability refers to dose-corrected exposure relative to a reference, in per cent. High values mean good availability, low ones poor availability. Usually IC50 stands for the concentration at which inhibition is half-maximal. As usually defined, the ED50 is the dose at which the effect has come halfway, by size or by number of responders.

The source made the active and inactive calls. No cut-off for these calls is given here.

Series [1] can be described thus: Tmax in Sprague-Dawley rat at 1 mg/kg, iv or 5 mg/kg, po by LC-MS analysis. To be noted: in vivo. The format is ADME, organism-based. A digest of the protocol:
(§1)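 Rats (n = 3 per route) were dosed at 1 mg/kg iv (70% PEG400 in HPBCD/saline) or 5 mg/kg po (70% PEG400 in 0.5% CMC/saline), fasted overnight to 4 h post-dose. Jugular-catheter blood (~100 µL) was sampled to 24 h into 400 µL acetonitrile to stop esterases. Samples were quantified by HPLC-MS/MS, with noncompartmental analysis.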

Series [2] deals with T1, Monoglyceride lipase (Mus musculus) (UniProt O35678).
T1 sequence (whole entry): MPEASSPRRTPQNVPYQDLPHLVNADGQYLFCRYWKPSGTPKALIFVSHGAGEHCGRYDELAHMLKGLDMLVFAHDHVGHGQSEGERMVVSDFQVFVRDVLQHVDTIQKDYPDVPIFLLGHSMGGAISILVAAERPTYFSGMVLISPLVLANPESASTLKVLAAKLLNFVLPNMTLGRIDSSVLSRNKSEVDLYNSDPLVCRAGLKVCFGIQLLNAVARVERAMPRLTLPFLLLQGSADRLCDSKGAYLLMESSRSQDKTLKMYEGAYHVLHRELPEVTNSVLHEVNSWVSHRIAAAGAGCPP
The experiment in a line: Inhibition of MGLL in mouse brain membrane homogenates at 0.001 to 10 uM preincubated for 30 mins followed by FP-Rh addition after 30 mins by gel-based ABPP assay. Format: cell membranes. A digest of the protocol: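 Brain membrane homogenates (1 mg/mL protein) were preincubated with 0.001-10 µM inhibitor or DMSO for 30 min at 37°C, then labelled with 1 µM FP-Rh for 30 min at 25°C. Reactions were quenched in SDS-PAGE loading buffer, run on 10% gels and scanned in-gel. MGLL band intensities were normalised to DMSO (100%).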

Series [3] can be described thus: Volume of distribution at steady state in Beagle dog at 1 mg/kg, iv or 1 mg/kg, po by LC-MS analysis. Format: ADME, organism-based, Canis lupus familiaris. To be noted: in vivo, read-out: Vdss. In a few lines: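 Male beagle dogs (n = 3 per route), 10–12 months old, were dosed at 1 mg/kg iv or po in PEG400/ethanol/PBS (7/2/1), fasted overnight to 2 h post-dose. Peripheral venous blood was sampled to 24 h into K2EDTA and plasma frozen at −80 °C. Plasma was quantified by HPLC-MS/MS, with noncompartmental analysis.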

A short description of series [4]: Intrinsic clearance in human liver microsomes. Format: ADME, Microsome. To be noted: read-out: CLH.
The nature of series [5]: Oral bioavailability in Sprague-Dawley rat at 5 mg/kg by LC-MS analysis. Format: ADME, organism-based. The following applies: in vivo. A digest of the protocol: as §1
A further series addresses T2, Cytochrome P450 1A2 (Homo sapiens, UniProt P05177).
T2 sequence (P05177 whole entry): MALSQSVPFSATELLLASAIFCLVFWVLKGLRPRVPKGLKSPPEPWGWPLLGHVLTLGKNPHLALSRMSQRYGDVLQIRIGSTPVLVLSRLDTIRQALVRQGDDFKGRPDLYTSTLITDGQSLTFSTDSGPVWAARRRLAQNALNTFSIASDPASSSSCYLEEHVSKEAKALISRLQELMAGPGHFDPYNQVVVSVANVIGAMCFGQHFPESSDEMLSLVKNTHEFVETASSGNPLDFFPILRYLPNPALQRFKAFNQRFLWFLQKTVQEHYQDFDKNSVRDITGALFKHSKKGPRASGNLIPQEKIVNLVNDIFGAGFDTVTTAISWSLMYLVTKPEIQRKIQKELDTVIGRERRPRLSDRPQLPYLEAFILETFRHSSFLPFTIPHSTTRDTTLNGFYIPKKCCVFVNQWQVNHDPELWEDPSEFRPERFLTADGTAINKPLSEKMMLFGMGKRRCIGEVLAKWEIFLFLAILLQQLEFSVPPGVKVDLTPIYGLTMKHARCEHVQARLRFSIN
Kind of series: Inhibition of recombinant human CYP1A2. The format is ADME.

The subject of another series is Rattus norvegicus. The experiment in a line: Effect on spontaneous locomotor activity in Sprague-Dawley rat assessed as locomotor counts at 10 mg/kg, po monitored over 10 mins period. The following applies: in vivo. Format: ADME, organism-based. In a few lines:
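Male Sprague Dawley rats (175–200 g) received vehicle (0.5% methylcellulose) or 10 mg/kg orally. Four hours later, spontaneous locomotor frequency was recorded for 10 min in a vibration-sensing Laboras cage system; n = 10 per group.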

The subject of a further series is Mus musculus. The experiment in a line: In vivo inhibition of CES1c in po dosed ICR mouse brain measured 4 hrs post dose in presence of FP-Rh probe by gel-based ABPP assay. The format is functional. In a few lines: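 Male ICR mice, 6–12 weeks old, given single oral doses (0.5–32 mg/kg, n = 3) in PEG400:ethanol:PBS (7/2/1 v/v/v) at 5 mL/kg. Brains were removed 4 h later and one hemisphere processed for gel-based ABPP. Proteome was labeled with FP-Rh (1 µM, 30 min) and read by in-gel fluorescence relative to vehicle.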

Series [6] concerns the target T3, Solute carrier family 22 member 2 (Homo sapiens, UniProt O15244).
T3 sequence (O15244 whole entry): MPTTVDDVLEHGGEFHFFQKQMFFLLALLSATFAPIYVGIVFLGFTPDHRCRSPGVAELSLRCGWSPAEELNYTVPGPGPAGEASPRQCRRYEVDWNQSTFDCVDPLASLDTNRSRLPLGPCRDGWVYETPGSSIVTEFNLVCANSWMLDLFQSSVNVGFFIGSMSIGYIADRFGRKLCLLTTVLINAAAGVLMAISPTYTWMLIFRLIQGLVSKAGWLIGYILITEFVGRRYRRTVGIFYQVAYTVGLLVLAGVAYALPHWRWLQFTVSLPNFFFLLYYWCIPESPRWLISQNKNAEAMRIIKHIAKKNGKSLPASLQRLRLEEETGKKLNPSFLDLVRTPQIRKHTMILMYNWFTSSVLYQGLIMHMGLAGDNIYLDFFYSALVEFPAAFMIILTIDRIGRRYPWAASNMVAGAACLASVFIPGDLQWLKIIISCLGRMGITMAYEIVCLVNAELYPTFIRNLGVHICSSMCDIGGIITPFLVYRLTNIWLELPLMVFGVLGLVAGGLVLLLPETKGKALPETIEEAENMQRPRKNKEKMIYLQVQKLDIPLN
Kind of series: Inhibition of OCT2 (unknown origin) at 10 uM. The format is ADME.

Series [7] addresses T4, Monoacylglycerol lipase ABHD6 (Mus musculus) (UniProt Q8R2Y0).
T4 sequence (whole entry): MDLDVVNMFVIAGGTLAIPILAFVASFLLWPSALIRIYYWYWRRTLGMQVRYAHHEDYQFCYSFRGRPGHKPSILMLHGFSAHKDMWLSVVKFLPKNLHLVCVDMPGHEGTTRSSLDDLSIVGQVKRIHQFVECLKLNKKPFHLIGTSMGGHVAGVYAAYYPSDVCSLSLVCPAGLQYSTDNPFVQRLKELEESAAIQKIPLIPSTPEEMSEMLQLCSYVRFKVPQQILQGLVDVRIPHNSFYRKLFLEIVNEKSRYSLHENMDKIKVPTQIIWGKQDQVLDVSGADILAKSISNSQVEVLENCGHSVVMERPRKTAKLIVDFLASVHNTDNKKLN
The experiment in a line: Inhibition of ABHD6 in mouse brain membrane homogenates at 0.001 to 10 uM preincubated for 30 mins followed by FP-Rh addition after 30 mins by gel-based ABPP assay. The format is cell membranes.

The nature of series [8]: Inhibition of BCRP (unknown origin) at 10 uM. The format is ADME. To be noted: human.

On to `O=C(OC(C(F)(F)F)C(F)(F)F)N1CCN(Cc2ccc(C(F)(F)F)cc2N2CCCC2)CC1` [ELCUBRAGISTAT], for which, in series [1], the Tmax is 8 h. The inhibition result in [2] and in [7] was “Active” throughout. Besides, the Vd in [3] came out at 1.2 L/kg. Moreover, the microsomal CLint in series [4] is 19 µL/min/mg. The same compound yielded a bioavailability in series [5] of 64%. Moreover, on Cytochrome P450 1A2, the IC50 was above 50 µM. Moreover, the Activity entry in the series on Rattus norvegicus was “Non-Toxic”. Besides, the ED50 with Mus musculus amounted to 32 mg/kg. For the same compound, the “inhibition (INH)” value in series [6] and in [8] was “Not Active” throughout.
